Among the data in ChEMBL document CHEMBL1146602, “4-Hydroxymethyl-3-aminoacridine derivatives as a new family of anticancer agents” (J Med Chem, 2003) are IC50 and logP values, retold here.

Series [1] deals with L1210. Briefly: In vitro cytotoxic against L1210 (murine leukemia) cell line. The series is classed as functional, cell-based. The conditions noted are these: Mus musculus. Put shortly:
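L1210 mouse leukaemia cells in DMEM with 10% FCS, seeded at 10⁵ cells/mL and grown 24 h (about 3×10^5 cells/mL). Compounds added in DMSO at increasing concentrations, in duplicate, against DMSO controls. Cells counted with a Coulter counter after a further 24 h at 37 °C, 5% CO2. IC50 (50% reduction in cell number versus controls) taken from regression curves.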

Series [2] concerns A549. The series can be described thus: In vitro cytotoxicity against A549 (human lung carcinoma) cell line. The series is classed as functional, cell-based. In outline: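 Clonogenic test on A549 lung adenocarcinoma cells in F12-K with 10% FCS, plated at 200 cells/well. After 24 h, exposed 24 h to compounds at various concentrations, washed with PBS, then grown 14 days drug-free. Giemsa-stained colonies counted; survival as % of untreated controls.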

For series [3], the system named is HT-29. Briefly: In vitro cytotoxicity against HT-29 (human colon cancer) cell line. The series is classed as functional, cell-based. Put shortly:
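HT29 colon adenocarcinoma cells in DMEM with 10% FCS, seeded at 5×10^4 cells/well and grown 2 days, then exposed 24 h to compounds in DMSO (DMSO controls). Cells washed with PBS and regrown 3 days drug-free. Survival read by MTT (30 min, 100 µg/well), formazan dissolved in DMSO, A540, as % of controls. IC50 taken from regression curves.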

Series [4] can be described thus: Partition coefficient (logP). The series is classed as physicochemical. The conditions noted are these: octanol/water.

By IC50 is commonly meant the concentration that gives 50% inhibition. Read a low IC50 as greater potency. As usually defined, the logP is a log measure of how a compound divides between an organic and an aqueous phase. High values mean higher lipophilicity, low ones lower lipophilicity. Turning to `CNc1ccc2cc3ccc(N(C)S(C)(=O)=O)cc3nc2c1CO`, the IC50 turned out to be 200 nM in series [1], 300 nM in series [2] and 1200 nM in series [3]. The molecule further had a logP in series [4] of 1.56.
Regarding `CCOC(=O)Nc1ccc2cc3ccc4c(c3nc2c1)COC(=O)N4`, the IC50 amounted to 2700 nM in series [1], 2200 nM in series [2] and 11000 nM in series [3]. For the same molecule, the lipophilicity (logP) in series [4] was 2.
Take `CCOC(=O)Nc1ccc2cc3ccc4c(c3nc2c1)COCN4C(=O)OCC`: the results for the IC50 in series [1], in series [2] and in series [3] were 84000 nM, 19000 nM and greater than 100000 nM, respectively. The same molecule came in with a lipophilicity (logP) in series [4] of 3.12.
On the same counts, the results for `CCOC(=O)Nc1ccc2cc3ccc4c(c3nc2c1)COCN4` are 80 nM, greater than 50 nM, 1300 nM and 2.07.
`Nc1ccc2cc3ccccc3nc2c1CO`: the IC50 in series [1] amounted to 20 nM; in series [2] it was 5 nM; in series [3] it was 25 nM. In addition, the lipophilicity (logP) in series [4] came out at 1.77.
Turning to `CS(=O)(=O)Nc1ccc2cc3ccc4c(c3nc2c1)COCN4`, the IC50 is 6200 nM in series [1], 6000 nM in series [2] and 12000 nM in series [3]. In series [4], this molecule came in with a log partition coefficient (logP) of 0.7.
For `CCOC(=O)N1COCc2c1ccc1cc3ccc(NC)c(CO)c3nc21`, the IC50 was determined as 1500 nM in series [1], 350 nM in series [2] and 4200 nM in series [3]. Moreover, the logP in series [4] was found to be 1.75.
On the same counts, the results for `CCOC(=O)Nc1ccc2cc3ccc(NC)c(CO)c3nc2c1` are 90 nM, 30 nM, 350 nM and 1.97.
On the same counts, the results for `CN(C)c1ccc2cc3ccccc3nc2c1CO` are 6000 nM, 13000 nM, 14000 nM and 2.2.
For `CN1COCc2c1ccc1cc3ccc4c(c3nc21)COC(=O)N4`, the concentration for half-maximal inhibition (IC50) in series [1] is 1000 nM; in series [2], 450 nM; in series [3], 9000 nM. This molecule returned a logP in series [4] of 1.7.
For the molecule `c1cc2cc3ccc4c(c3nc2c2c1NCOC2)COCN4`, the IC50 in series [1] is 350 nM; in series [2], 20 nM; in series [3], 1500 nM. For the same molecule, the log partition coefficient (logP) in series [4] was determined as 2.17.
On the same counts, the results for `CN(c1ccc2cc3ccc4c(c3nc2c1)COCN4)S(C)(=O)=O` are 600 nM, 1300 nM, 2300 nM and 1.54.
On to `O=C1Nc2ccc3cc4ccccc4nc3c2CO1`, for which the IC50 in series [1] was 2800 nM; in series [2], 7000 nM; in series [3] it was 17000 nM. For the same molecule, in series [4], the lipophilicity (logP) came to 1.64.
`CCOC(=O)Nc1ccc2cc3ccc(N)c(CO)c3nc2c1`: the IC50 in series [1] is 10 nM; in series [2], 10 nM; in series [3] it was 40 nM. Also, the lipophilicity (logP) in series [4] was 1.55.
With `CNc1ccc2cc3ccc4c(c3nc2c1CO)COCN4`, the IC50 came to 500 nM in series [1], 100 nM in series [2] and 2000 nM in series [3]. The molecule also gave a log partition coefficient (logP) in series [4] of 1.65.
On the same counts, the results for `CCOC(=O)N1COCc2c1ccc1cc3ccc4c(c3nc21)COCN4C(=O)OCC` are greater than 200000 nM, 3500 nM, 1000 nM and 2.5.
On the same counts, the results for `CN1COCc2c1ccc1cc3ccc(N)c(CO)c3nc21` are 650 nM, 50 nM, 300 nM and 1.64.
Turning to `CNc1ccc2cc3ccc(NS(C)(=O)=O)cc3nc2c1CO`, the figures for the IC50 in series [1], in series [2] and in series [3] were 2800 nM, 4400 nM and 29000 nM, respectively. For the same molecule, the logP in series [4] is 0.55.
On the same counts, the results for `CNc1ccc2cc3ccc4c(c3nc2c1CO)COCN4S(C)(=O)=O` are 1600 nM, 100 nM, 3700 nM and 1.2.
On the same counts, the results for `CNc1ccc2cc3ccccc3nc2c1CO` are 1100 nM, 1400 nM, 2500 nM and 2.1.
